In ChEMBL document CHEMBL1140369, “Synthesis and SAR of 2-carboxylic acid indoles as inhibitors of plasminogen activator inhibitor-1” (Bioorg Med Chem Lett, 2005):

Assays:
[1] = target: T1, Plasminogen activator inhibitor 1 (Homo sapiens, UniProt P05121); test: Inhibitory concentration against Plasminogen activator inhibitor-1 by antibody assay
[2] = target: T1, Plasminogen activator inhibitor 1; test: Percentage inhibitory activity against Plasminogen activator inhibitor-1 at 25 uM
Outline: (§1)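 Recombinant human PAI-1 with compound, then tPA added; restored tPA cleavage of a chromogenic substrate read spectrophotometrically and reported as % inhibition at single concentration. Buffer pH 6.6: Na2HPO4 50 mM, NaCl 200 mM, EDTA 1 mM, no serum protein.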

[3] = target: T1, Plasminogen activator inhibitor 1; test: Percentage inhibitory activity against Plasminogen activator inhibitor-1 at 100 uM; outline: as §1
[4] = target: T1, Plasminogen activator inhibitor 1; test: Percentage inhibitory activity against Plasminogen activator inhibitor-1 at 10 uM; outline: as §1

T1 sequence (P05121 whole entry): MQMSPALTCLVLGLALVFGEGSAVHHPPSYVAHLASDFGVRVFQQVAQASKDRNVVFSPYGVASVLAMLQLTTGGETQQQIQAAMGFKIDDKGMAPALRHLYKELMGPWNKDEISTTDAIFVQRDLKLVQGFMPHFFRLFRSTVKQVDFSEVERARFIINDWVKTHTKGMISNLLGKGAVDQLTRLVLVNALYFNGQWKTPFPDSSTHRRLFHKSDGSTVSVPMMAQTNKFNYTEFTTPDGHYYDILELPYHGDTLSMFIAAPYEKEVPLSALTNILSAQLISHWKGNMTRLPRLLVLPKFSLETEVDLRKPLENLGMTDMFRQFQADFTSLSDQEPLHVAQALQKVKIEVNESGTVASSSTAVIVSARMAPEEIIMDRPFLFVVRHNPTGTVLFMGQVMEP

Compound | IC50 [1] | Inhibition [2] | Inhibition [3] | Inhibition [4]
O=C(Nc1ccc(Cl)c(Cl)c1)c1ccc(CNc2cc([N+](=O)[O-])ccc2C(=O)O)cc1 | 17.8 µM | 51% | 74% | 3%
Cn1c(C(=O)O)c(-c2ccccc2)c2cc(NS(=O)(=O)c3cccc4cccnc34)ccc21 | – | 1% | – | 0%
Cc1ccc(C)n1-c1ccc2c(c1)c(-c1ccccc1)c(C(=O)O)n2Cc1ccccc1 | – | 83% | – | 23%
O=C(O)c1cc2cc(NS(=O)(=O)c3ccc(Cl)c(Cl)c3)ccc2n1Cc1ccccc1 | – | – | 62% | –
O=C(O)c1cc2cc(NS(=O)(=O)c3ccccc3)ccc2n1Cc1ccccc1 | – | – | 32% | –
O=C(O)c1cc2cc(NS(=O)(=O)c3ccc(-c4ccccc4)cc3)ccc2n1Cc1ccccc1 | 63.1 µM | 49% | 64% | –
CC(C)(C)c1ccc(S(=O)(=O)Nc2ccc3c(c2)c(-c2ccccc2)c(C(=O)O)n3Cc2ccccc2)cc1 | – | 82% | – | 41%
O=C(Nc1ccc2c(c1)c(-c1ccccc1)c(C(=O)O)n2Cc1ccccc1)c1ccc(F)cc1F | – | 43% | – | 24%
O=C(O)C(=O)c1cn(Cc2ccccc2)c2ccc(-c3ccc(OC(F)(F)F)cc3)cc12 | – | 47% | 83% | 0%
O=C(O)c1c(-c2ccccc2)c2cc(NS(=O)(=O)c3ccccc3)ccc2n1Cc1ccc(-c2ccccc2)cc1 | – | 87% | – | 79%
O=C(O)c1c(-c2ccccc2)c2cc(Nc3ccc(-c4ccccc4)cc3)ccc2n1Cc1ccccc1 | – | 71% | – | 36%
O=C(Nc1ccc2c(c1)c(-c1ccccc1)c(C(=O)O)n2Cc1ccccc1)Nc1ccc(F)cc1F | – | 61% | – | 27%
Cn1c(C(=O)O)c(-c2ccccc2)c2cc(NS(=O)(=O)c3ccc(-c4ccccc4)cc3)ccc21 | – | 68% | – | 11%
Cc1cccc(Nc2ccc3c(c2)c(-c2ccccc2)c(C(=O)O)n3Cc2ccccc2)c1 | – | 69% | – | 24%
CC(C)(C)c1ccc(Nc2ccc3c(c2)c(-c2ccccc2)c(C(=O)O)n3Cc2ccc(-c3ccccc3)cc2)cc1 | – | 80% | – | 52%
O=C(O)c1c(-c2ccccc2)c2cc(NS(=O)(=O)c3ccc(OC(F)(F)F)cc3)ccc2n1Cc1ccccc1 | – | 81% | – | 33%
Cn1c(C(=O)O)c(-c2ccccc2)c2cc(NS(=O)(=O)c3ccc(C(C)(C)C)cc3)ccc21 | – | 46% | – | 5%
O=C(O)c1c(-c2ccccc2)c2cc(-n3cccc3)ccc2n1Cc1ccccc1 | – | 69% | – | 12%
CCCCS(=O)(=O)Nc1ccc2c(c1)cc(C(=O)O)n2Cc1ccccc1 | – | – | 14% | –
CC(C)(C)c1ccc(Nc2ccc3c(c2)c(-c2ccccc2)c(C(=O)O)n3Cc2ccccc2)cc1 | – | 73% | – | 45%
O=C(O)c1c(-c2ccccc2)c2cc(NS(=O)(=O)c3ccc(-c4ccccc4)cc3)ccc2n1Cc1ccccc1 | – | 61% | – | 44%
O=C(O)c1c(-c2ccccc2)c2cc(NS(=O)(=O)c3cccc4cccnc34)ccc2n1Cc1ccccc1 | – | 43% | – | 8%
Cn1c(C(=O)O)c(-c2ccccc2)c2cc(NS(=O)(=O)c3ccc(OC(F)(F)F)cc3)ccc21 | – | 19% | – | 0%
